# Experimental data published in ChEMBL document CHEMBL4257500, “Design, synthesis and antimycobacterial activity of hybrid molecules combining pyrazinamide with a 4-phenylthiazol-2-amine scaffold” (Medchemcomm, 2018).
# Experiments:
# [1] = test system: Mycobacterium tuberculosis; test: Antimycobacterial activity against Mycobacterium tuberculosis H37Rv ATCC 27294 incubated in dark for 5 days by Alamar Blue assay; format: functional; settings: H37Rv ATCC 27294, 120 h
# Outline: (§1)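 Middlebrook 7H9 broth with 0.4% glycerol and 10% OADC, pH 6.6. Compounds in DMSO, final 100–1.56 µg/mL by twofold steps. Inoculum 0.5–1.0 McFarland in saline, diluted 10⁻¹. Static incubation at 37 °C, dark, humid, 5 days. Alamar Blue (resazurin/Tween 80) added, read after 24 h. MIC = lowest concentration preventing the blue-to-pink change by eye; turbidity also inspected. Isoniazid control.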
# [2] = test system: Mycobacterium kansasii; test: Antimycobacterial activity against Mycobacterium kansasii Hauduroy ATCC 12478 incubated in dark for 5 days by Alamar Blue assay; format: functional, Mycobacterium kansasii ATCC 12478; settings: 120 h
# [3] = test system: Mycobacterium avium; test: Antimycobacterial activity against Mycobacterium avium subsp. avium Chester ATCC 15769 incubated in dark for 5 days by Alamar Blue assay; format: functional; settings: Chester ATCC 15769, 120 h; outline: as §1
# [4] = test system: Mycolicibacterium smegmatis; test: Antimycobacterial activity against Mycobacterium smegmatis ATCC 607 incubated in dark for 48 hrs by resazurin assay; format: functional; settings: ATCC 607, 48 h
# Outline: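 Broth microdilution in Middlebrook 7H9 with glycerol and OADC, pH 6.6. Inoculum 0.5–1.0 McFarland, diluted 1:20 in broth. Compounds in DMSO by binary dilution, final 3.91–500 µg/mL; DMSO ≤2.5% v/v. Sealed plates kept dark, 37 °C, no agitation. After 48 h, 0.01% resazurin added; read after a further 2.5 h. Run in duplicate.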
# [5] = Solubility of compound in DMSO at 15 mg at 55 to 80 degC; format: physicochemical
# [6] = Solubility of compound in DMSO at 15 mg at room temperature; format: physicochemical
# [7] = test system: Mycobacterium tuberculosis; test: Antimycobacterial activity against Mycobacterium tuberculosis H37Rv assessed as growth inhibition at 6.25 ug/ml by BACTEC 460 radiometric assay relative to control; format: functional; settings: read-out: GI
# [8] = test system: HepG2; test: Cytotoxicity against human HepG2 cells assessed as decrease in cell viability after 24 hrs by MTS assay; format: cell-based; settings: HepG2, 24 h
# Outline: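 HepG2 (passage 32–34) seeded at 1×10^4 cells/well and treated 24 h later. Compounds in DMSO, 0.1–1000 µM depending on solubility; DMSO ≤1%. Triplicates at 37 °C, 5% CO2 for 24 h. MTS reagent (CellTiter 96 AQueous One) for 2 h, absorbance at 490 nm. IC50 by nonlinear regression of absorbance relative to untreated cells.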
# [9] = Selectivity index, ratio of IC50 for human HepG2 cells to MIC for Mycobacterium tuberculosis H37Rv ATCC 27294; format: toxicity; settings: read-out: Selectivity Index
# Outline: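 SI = HepG2 IC50 / Mtb H37Rv MIC, with MIC converted to µM (µg/mL ÷ MW). HepG2 cells (passage 32–34) seeded at 1×10^4 per well. Treated after 24 h with 0.1–1000 µM depending on solubility, DMSO ≤1%, triplicates, 37 °C, 5% CO2, 24 h. Viability read by MTS-type reagent at 490 nm after 2 h. IC50 from nonlinear regression.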
# [10] = test system: HepG2; test: Cytotoxicity against human HepG2 cells assessed as decrease in cell viability after 24 hrs by CellTox green assay; format: cell-based; settings: HepG2, 24 h
# Outline: (§2)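 HepG2 seeded at 1×10^4 cells/well, dosed the next day with compounds in DMSO at 0.1–500 µM; DMSO ≤1%. Triplicates at 37 °C, 5% CO2. CellTox Green reagent added after 24 h exposure, 15 min at room temperature, fluorescence Ex 485/Em 520 nm. Reading repeated 24 h later for the 48 h value. IC50 by nonlinear regression against untreated control.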
# [11] = test system: HepG2; test: Cytotoxicity against human HepG2 cells assessed as decrease in cell viability after 48 hrs by CellTox green assay; format: cell-based; settings: HepG2, 48 h; outline: as §2
Compound,MIC [1],MIC [2] [µg/mL],MIC [3] [µg/mL],MIC [4] [µg/mL],solubility [5],solubility [6],inhibition of growth at 6.25 µg/mL [7] [%],IC50 [8] [µM],selectivity ratio [9],IC50 [10] [µM],IC50 [11] [µM]
O=C(Nc1nc(-c2ccccn2)cs1)c1cncc(Cl)n1,> 50 µg/mL,> 50,> 50,> 125,Soluble,,,,,,
O=C(Nc1nc(-c2ccc(Cl)cc2)cs1)c1cnc(Cl)cn1,> 50 µg/mL,> 50,> 50,> 500,,Soluble,,,,,
Cc1cnc(NC(=O)c2cnc(C(C)(C)C)c(Cl)n2)s1,,,,,,,15 to 65,,,,
O=C(Nc1nc(-c2ccccc2)cs1)c1cncc(Cl)n1,> 50 µg/mL,> 50,,> 500,Soluble,,,,,,
O=C(Nc1nc(-c2ccc(Cl)cc2)cs1)c1cnccn1,> 12.5 µg/mL,> 12.5,> 12.5,62.5,,Insoluble,,,,,
O=C(Nc1nccs1)c1cncc(Cl)n1,,,,,,,15 to 65,,,,
NNC(=O)c1ccncc1 [ISONIAZID],0.1 to 0.2 µg/mL,12.5 to 25,6.25 to 12.5,7.8 to 15.6,,Soluble,,,,,
O=C(Nc1nc(-c2ccccn2)cs1)c1cnccn1,22.1 µM,> 50,> 50,> 125,Soluble,,,> 25,> 1.1,,
Cc1csc(NC(=O)c2cncc(Cl)n2)n1,,,,,,,15 to 65,,,,
COc1ccc(-c2csc(NC(=O)c3cncc(Cl)n3)n2)cc1,4.5 µM,12.5,> 12.5,62.5,,Insoluble,,> 25,> 5.6,,
O=C(O)c1cn(C2CC2)c2cc(N3CCNCC3)c(F)cc2c1=O [CIPROFLOXACIN],0.098 to 0.195 µg/mL,0.098 to 0.195,0.098 to 0.195,0.098 to 0.195,,,,,,,
COc1ccc(-c2csc(NC(=O)c3cnc(Cl)cn3)n2)cc1,4.5 µM,> 50,> 50,> 500,Soluble,,,> 75,> 16.7,,
COc1ccc(-c2csc(NC(=O)c3cnc(Cl)cn3)n2)cc1OC,> 12.5 µg/mL,> 12.5,> 12.5,> 250,,Insoluble,,,,,
CC(C)(C)c1ncc(C(=O)Nc2nccs2)nc1Cl,,,,,,,15 to 65,,,,
O=C(Nc1nc(-c2ccc(Cl)cc2)cs1)c1cncc(Cl)n1,> 12.5 µg/mL,> 12.5,> 12.5,62.5,,Soluble,,,,,
COc1ccc(-c2csc(NC(=O)c3cnccn3)n2)cc1OC,> 50 µg/mL,> 50,> 50,> 125,,Soluble,,,,,
O=C(Nc1nc(-c2ccc(F)cc2)cs1)c1cnccn1,> 12.5 µg/mL,> 12.5,> 12.5,> 250,,Insoluble,,,,,
Cc1cnc(NC(=O)c2cncc(Cl)n2)s1,,,,,,,15 to 65,,,,
O=C(Nc1nc(-c2ccccc2)cs1)c1cnc(Cl)cn1,> 100 µg/mL,> 100,> 100,> 500,Soluble,,,,,,
Cc1csc(NC(=O)c2cnc(C(C)(C)C)c(Cl)n2)n1,,,,,,,15 to 65,,,,
O=C(Nc1nc(-c2ccccn2)cs1)c1cnc(Cl)cn1,> 50 µg/mL,> 50,> 50,> 125,Soluble,,,,,,
O=C(Nc1nc(-c2ccc(F)cc2)cs1)c1cnc(Cl)cn1,9.4 µM,12.5,> 50,> 500,,Soluble,,24.8,2.7,22.4,18.1
COc1ccc(-c2csc(NC(=O)c3cncc(Cl)n3)n2)cc1OC,4.1 µM,> 12.5,> 12.5,> 125,,Insoluble,,> 25,> 6,,
CO[C@H]1/C=C/O[C@@]2(C)Oc3c(C)c(O)c4c(O)c(c(/C=N/N5CCN(C)CC5)c(O)c4c3C2=O)NC(=O)/C(C)=C\C=C\[C@H](C)[C@H](O)[C@@H](C)[C@@H](O)[C@@H](C)[C@H](OC(C)=O)[C@@H]1C [RIFAMPIN],0.78 to 1.56 µg/mL,0.78 to 1.56,0.78 to 1.56,0.78 to 1.56,,,,,,,
O=C(Nc1nc(-c2ccccc2)cs1)c1cnccn1,> 50 µg/mL,> 50,,> 250,,Soluble,,,,,
O=C(Nc1nc(-c2ccc(F)cc2)cs1)c1cncc(Cl)n1,2.3 µM,0.78,0.78,> 250,,Soluble,,> 50,> 21.5,> 50,> 50
COc1ccc(-c2csc(NC(=O)c3cnccn3)n2)cc1,> 100 µg/mL,> 100,> 100,> 250,,Soluble,,,,,
